GRK2 inh – inhibitors of human GRK2 displacing RNA aptamer. P25098. bead flow cytometry, FAM-aptamer displacement from GRK2. inhibition of aptamer binding, % at 10 µM. 330,000 compounds, 0.59% hits;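 active = inhibition of aptamer binding above 40%, roughly 3 SD of noise, on plates passing a quality check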;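 note: median bead fluorescence of bound FAM aptamer so fluorescent compounds give negative values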
proCasp3 act – procaspase-3 (human) activation; P42574; recombinant procaspase-3 D3A, Ac-DEVD-pNA absorbance 405 nm; AID 463141; activation, % at 8.5 µM; 330,000 compounds, 0.11% hits;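 active = activation above the mean of all tested compounds plus 3 SD, cut at about 21% in these data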;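 note: 0% = DMSO alone and 100% = DMSO wells spiked with extra 5 µM PC-3 D3A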
Target sequence (P42574 whole entry D9A/D28A/D175A): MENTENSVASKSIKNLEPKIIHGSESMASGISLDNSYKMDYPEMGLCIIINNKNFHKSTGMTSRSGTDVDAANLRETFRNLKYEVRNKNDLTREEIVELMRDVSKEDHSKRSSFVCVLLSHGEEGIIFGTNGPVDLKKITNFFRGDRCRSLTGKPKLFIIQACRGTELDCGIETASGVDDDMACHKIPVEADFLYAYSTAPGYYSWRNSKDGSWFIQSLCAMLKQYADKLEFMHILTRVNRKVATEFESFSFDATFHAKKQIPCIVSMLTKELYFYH
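Test system: Procaspase-3 D3A mutant, all three cleavage aspartates alanine | Dosing: Single dose, 8.5 µM nominal compound, 0.8% DMSO | Schedule: 1 h preincubation, 2 h reaction | Technique: 405 nm absorbance of p-nitroaniline, reads at 0 and 120 min | Repeats: One well per compound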
proCasp7 act – activates human procaspase-7, counter-screen for procaspase-3 activators. P55210. recombinant procaspase-7, Ac-DEVD-pNA absorbance 405 nm; D23A/D198A/D206A triple mutant, cannot self-cleave; scale: DMSO 0, 5 µM enzyme 100. activation, % at 8.5 µM. 330,000 compounds, 0.093% hits;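 active = percent activation above the screen-wide mean plus 3 SD, cut at about 25% in these data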
Target sequence (P55210 whole entry D23A/D198A/D206A): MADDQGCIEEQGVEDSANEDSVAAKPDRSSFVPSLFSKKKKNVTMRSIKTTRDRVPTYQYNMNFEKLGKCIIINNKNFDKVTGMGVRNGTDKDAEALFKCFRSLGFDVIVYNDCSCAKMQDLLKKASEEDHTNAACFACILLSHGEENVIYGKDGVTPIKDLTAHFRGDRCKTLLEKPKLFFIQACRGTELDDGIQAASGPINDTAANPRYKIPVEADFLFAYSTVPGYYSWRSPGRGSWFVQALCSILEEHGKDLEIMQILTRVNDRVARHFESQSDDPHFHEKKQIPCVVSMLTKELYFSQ
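Material: Procaspase-7 triple mutant (PC-7 D3A) | Quantity: 2 µM procaspase-7 mutant as dispensed | Reagent: DEVD-pNA substrate | Times: 1 h preincubation, 2 h reaction | Technique: 405 nm absorbance of p-nitroaniline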
aDG glyco act – alpha-DG glycosylation activation; Pro5-aDG cells, alpha-DG glycosylation AlphaScreen (IIH6); 0% Pro5, 100% B10-LARGE cell signal; activation, % at 10 µM; 360,000 compounds, 0.22% hits;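 active = activation of at least 8% versus controls, or a plate z-score of at least 8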;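 note: Pro5 are CHO cells carrying HIG-tagged alpha-DG that lacks glycosylation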
T cell HTS – T cell immune modulators affecting CD8 T cell-vesicle binding. 2C CD8+ T cell-vesicle binding, flow cytometry; stronger effect = lower value. response (vesicle binding), % at 7 µM. 330,000 compounds, 0.068% hits. AID 2052;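 active = response, share of CD8 T cells binding vesicles, and their 90th percentile fluorescence all below set limits, cut at about 80% in these data, passing the limit was not always enough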;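 note: values below 100% mean blocked vesicle binding to the CD8+ T cells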
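Material: murine 2C transgenic CD8+ T lymphocytes / Also added: QL9-peptide-loaded Drosophila micro-vesicles bearing Ld, ICAM-1 and B7-1 / Schedule: binding step 1.5 h, 37 °C, antibody labelling 20 min, ice / Signal: flow cytometry, PE anti-B7-1 (FL2) versus Alexa647 anti-CD8 (FL8), PFA-fixed / Evaluation: percent CD8+ FL2 mean versus row control / Benchmarks: naked versus QL9-loaded vesicles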
CaV13 FRET inh – Primary screen for inhibitors of IQ motif and Ca2+-dependent inactivation inhibitor domain binding in CACNA1D, Förster resonance energy transfer in living cells, … | HEK cells, CFP/YFP FRET ICDI-IQ, plate reader, 10 min; percent FRET-ratio fall versus neutral wells | 340,000 compounds, 0.098% hits | inhibition, % at 12.3 µM | AID 743397;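 active = mean replicate inhibition of at least 30% and at least 1% of replicates passing that level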;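 note: 0% = median of the neutral control wells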
* = called active by the depositor; i = inactive; nt = not tested or not shown; + = active, no number; ! = not active in a repeat. In the library only some 1.1% were active in any assay of this set; here they are far more common.

SMILES	GRK2 inh	proCasp3 act	proCasp7 act	aDG glyco act	T cell HTS	CaV13 FRET inh
COc1ccc(-c2cc(-c3ccccc3)nc(N3CCCC3)n2)cc1OC	4.0	9.8	26.9*	0.4	484.1	-7.0
COc1cc(/C(C)=N/Nc2ccc(C(=O)O)cc2)cc(OC)c1OC	71.0*	3.4	-0.1	-0.1	452.9	-4.4
O=c1oc2ccccc2c2oc3cc(O)c(O)cc3c12	1.0	-16.4	-4.2	0.1	563.9	-4.0
CCC[n+]1c(C)sc2c3c(ccc21)CCCC3	11.0	-7.5	-6.3	6.9*	773.0	nt
COc1ccc(CNC(=O)C2CCN(c3nc(OC)nc(OC)n3)CC2)cc1	1.0	0.9	11.6	-0.2	659.5	nt
COc1ccc(S(=O)(=O)Oc2ccc(C(=S)N3CCOCC3)cc2OC)cc1	10.0	3.5	-3.8	0.1	232.8	-20.8
COc1ccc(C[C@H]2CN3C(=NC[C@@H]3Cc3ccccc3)N2CCNC(=O)CCC2CCCCC2)cc1	0.0	0.1	-6.6	1.5	150.4	65.4*
O=C1C(=O)N(CCCn2ccnc2)C(c2ccc([N+](=O)[O-])cc2)/C1=C(\O)c1ccc2c(c1)OCCO2 (stereo not drawn)	6.0	5.3	0.2	-0.3	0.0*	-2.4
COC(=O)CCC(=O)NS(=O)(=O)c1ccc(N=NN2CCOCC2)cc1	2.0	-4.7	10.7	0.2	269.2	-4.1
NC(=O)N/N=C/c1ccc(-c2ccc([N+](=O)[O-])cc2)o1	4.0	-7.3	-0.5	-0.2	i	-47.4
CCOC(=O)c1c(-c2ccc(OC)cc2)cn2ccccc12	0.0	0.4	5.3	-0.1	314.5	-1.1
COc1ccc(C2C3=C(CCCC3=O)N(CC(=O)O)C3=C2C(=O)CCC3)cc1Cl	1.0	-1.4	-4.7	0.0	246.0	+
COc1cc(/C=N/NC(=O)c2cc(O)cc(O)c2)ccc1OC(=O)c1ccccc1	44.0*	nt	nt	0.1	540.0	-6.3
COc1ccccc1CCn1cnc(-c2ccccc2OC)c1CC(C)C	nt	nt	nt	nt	nt	-8.2
COc1ccc(CNCCc2ccc(Cl)cc2)cc1OCc1ccccc1	0.0	-2.7	-2.7	2.7*	354.1	nt
O=C1N[C@@H](Cc2ccccc2)C(=O)N1CCN1CCOCC1	0.0	7.0	-7.8	-0.1	nt	-7.5
Cc1cc(C)c(S(=O)(=O)NCc2ccncc2)c(C)c1	0.0	3.1	6.2	6.3*	242.6	-4.5
Cc1cc2c(C)cc(=O)oc2c2c1NCCC2	1.0	-2.9	2.4	-0.1	119.5	32.8*
CCCCNC(=O)c1cc2c(=O)n3cccc(C)c3nc2n(Cc2ccncc2)c1=N	1.0	-15.4	-20.0	0.2	87.1	9.9
NC(=O)c1ncn([C@@H]2O[C@H](C(=O)N[C@H](Cc3ccccc3)C(=O)N3CCN(c4ccc(Cl)cn4)CC3)[C@@H](O)[C@H]2O)n1	nt	nt	nt	nt	nt	-4.3
Cc1cccn2c(=O)c(/C=C(\C#N)C(=O)NC3CCS(=O)(=O)C3)c(N3CCC(C(N)=O)CC3)nc12 (stereo not drawn)	3.0	-7.8	-5.6	0.1	484.7	+
COCc1ccc(C(=O)Nc2cccc(S(=O)(=O)N(C)c3ccccc3)c2)cc1	0.0	8.0	-2.0	1.1	331.4	-10.4
Cc1cc(C)c(S(=O)(=O)/N=C2/C=C(SCC(=O)O)C(=O)c3ccccc32)cc1C	nt	nt	nt	12.0*	nt	nt
CC(=O)c1csc(-c2cccc(-c3nc4ccc(Cl)cn4c3NC3CCCCC3)c2)c1	5.0	-5.1	7.2	-0.5	0.0*	-12.2
CCOC(=O)C1=C(C)NC(SCC(=O)Nc2nc(C)cs2)=C(C#N)C1c1cccs1 (stereo not drawn)	51.0*	-16.1	-19.2	nt	210.6	-4.2
SMILES	GRK2 inh	proCasp3 act	proCasp7 act	aDG glyco act	T cell HTS	CaV13 FRET inh
COC(=O)c1c(NC(=O)COC(=O)c2ccccn2)sc(C)c1C	0.0	-4.7	12.3	-0.3	360.5	-2.3
C[C@@H]1ON(C)[C@H]2C[C@H]3c4[nH]c5cccc(-c6ccccc6)c5c4CCN3C[C@@H]12	nt	nt	nt	nt	nt	-5.1
CCCCn1c(CN2CCN(C(=O)c3ccco3)CC2)nc2c1c(=O)n(C)c(=O)n2C	0.0	4.0	-2.5	7.9*	498.6	-5.0
CCCCCCSc1cc(-c2nc3cc(C)ccn3c2NCCCC)ccc1OC	3.0	0.9	-6.8	2.3	457.0	78.1*!
O=S1(=O)CC(N2CCC(c3ccccc3)CC2)CN1Cc1cn(Cc2ccc(C(F)(F)F)cc2)nn1 (stereo not drawn)	nt	nt	nt	nt	nt	-4.9
CCN1CCN(c2ccc(S(=O)(=O)N3CCCCC3)cc2NC(=O)c2cccc(C)c2[N+](=O)[O-])CC1	0.0	6.4	4.1	-0.1	48.9*	-1.8
CCOC(=O)c1csc(NC(=O)C2=COCCO2)n1	3.0	-2.1	16.1	-0.1	240.9	-4.5
CC(Oc1ccc(Cl)cc1Cl)c1nc(-c2ccc(NC(=O)c3cccnc3)cc2)no1 (stereo not drawn)	1.0	10.3	-3.2	14.4*	190.6	nt
Cc1cccc(C(=O)O/N=C(\N)c2ccc(Br)cc2)c1	2.0	11.1	1.0	0.0	203.5	-5.2
CN1CCc2c(sc(NC(=O)C3CCCCC3)c2C(N)=O)C1	0.0	1.2	7.8	-0.2	248.5	+
COc1ccc2cc3c(N)nn(C(=O)c4ccc(Cl)c([N+](=O)[O-])c4)c3nc2c1	57.0*	-10.8	-1.4	-0.5	954.2	-4.5
COCCN1CCCc2nc(-c3ccc(F)cc3)ccc21	nt	nt	nt	nt	nt	-7.1
Cc1cc(=O)c2ccccc2n1CC(=O)NCc1ccccc1	0.0	-1.2	-113.0	0.9	189.6	-5.9
COc1ccc(NC(=O)C2CCC(CNS(=O)(=O)c3cccs3)CC2)cc1 (stereo not drawn)	2.0	-0.1	0.5	0.8	186.4	31.3*
C/C(=N/NS(=O)(=O)c1ccc(Cl)cc1)c1cccc(NC(=O)c2ccncc2)c1	0.0	-6.0	-6.9	-0.2	215.7	nt
CN1OC[C@@H]2CN(Cc3ccc4c(c3)OCO4)[C@H](c3ccc(-n4ccnc4)cc3)C[C@@H]21	nt	nt	nt	nt	nt	-3.8
Cc1cccc(NC(=O)C2CCCN(C(=O)Nc3ccc(F)cc3)C2)c1 (stereo not drawn)	0.0	11.4	5.6	-0.1	464.0	-3.1
Clc1ccc(CNc2cnccn2)cc1	2.0	2.4	-2.2	0.3	193.7	2.1
C[C@@H](c1ccccc1)N1C[C@H]2CCCN2c2cc(Br)ccc2S1(=O)=O	41.0*	1.8	9.2	-0.1	nt	-8.2
Cc1cccn2c(=O)c3cc(C(=O)NCc4ccc(F)cc4)c(=N)n(CCCN4CCOCC4)c3nc12	nt	nt	nt	0.7	nt	116.5*
COC(=O)NNC(=O)c1ccc(C)c(Br)c1	80.0*	3.1	-5.5	-0.3	266.4	-18.9
NC(=O)C1CCN(c2nc(-c3cc4ccccc4o3)cs2)CC1	0.0	-5.7	-16.2	0.3	78.3*	-3.6
Cc1ccccc1S(=O)(=O)N(C)C[C@H]1OCc2cnnn2CCCC(=O)N([C@H](C)CO)C[C@@H]1C	nt	nt	nt	nt	nt	-5.4

Compound activity deposited in PubChem by several laboratories.
